Published values pooled from the literature.
Protocols differ between the studies behind these lines.
Cell line: HOP-62
Observed: cell growth or viability

For O=C1Nc2ccccc2C1=NNc1nnc2n1N=C(c1ccccc1)CS2, the inhibition was 54% (SRB; 10 µM).
With COc1ccc(-c2ccc(-c3ccc(C(=N)N)nc3)s2)cc1 the GI50 was 1.8 µM (SRB).
With COc1ccc(C(=O)/C=C/c2c(F)cccc2Cl)cc1S(N)(=O)=O the GI50 was 3 µM (SRB; 48 h).
O=C1NCCc2[nH]c(-c3ccncc3)cc21 gave an IC50 of 9.94 µM.
COc1cccc(Oc2ccccc2NC(=O)CNC(=O)c2cccc3ccccc23)c1 gave a GI50 of 0.302 µM (SRB; 48 h).
c1ccc2cc(Cn3cc[n+](Cc4ccc5ccccc5c4)c3)ccc2c1 gave a TGI of 17 µM (SRB).
COc1ccc(C(=O)/C=C/c2cccc3ccccc23)cc1S(N)(=O)=O gave an inhibition of 82% (SRB; 10 µM).
O=C1NC(=NCc2cccs2)S/C1=C\c1ccc2ncccc2c1 has an IC50 of > 10 µM.
CCCc1n(Cc2ccc3ccccc3n2)cc[n+]1Cc1ccc2ccccc2n1 gave a TGI of 19.4 µM (SRB).
COc1cccc2c1C(=O)c1c(O)c3c(c(O)c1C2=O)C[C@@](O)(C(=O)CO)C[C@@H]3O[C@H]1C[C@H](N)[C@H](O)[C@H](C)O1 has an inhibition of 98.9% (SRB; 10 µg/mL; 48 h).
CCCCc1n(Cc2ccc3ccccc3n2)cc[n+]1Cc1ccc2ccccc2n1 gave a TGI of 12 µM (SRB).
With COc1ccc(-c2ccc(-c3ccc(C(=N)N)nc3)s2)cc1Cl the GI50 was 1.9 µM (SRB).
